For experiment [1], the system named is Rattus norvegicus. Nature of the experiment: Diabetogenic activity in Lewis strain of albino rats after iv administration. The experiment is classed as functional. In a few lines: (§1)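 Male Lewis rats (200-230 g), 24 per dose level, fasted 12 h, then dosed by tail-vein iv injection, or ip as a saline suspension when poorly soluble. A rat counted as diabetic if glucosuria (>1%) appeared within 24 h and persisted 5 days. Blood sugar and islet histology were also observed. The dose making 50% of animals diabetic (ED50, mmol/kg) was estimated graphically.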

Experiment [2] can be described thus: Relative potency compared to that of Alloxan in albino rats. The format is functional.
Experiment [3] in a line: Relative potency compared to that of streptozotocin in albino rats. The experiment is classed as functional.
Experiment [4] relates to Rattus norvegicus. The experiment can be described thus: Diabetogenic activity in Lewis strain of albino rats after ip administration. The format is functional. In a few lines:
as §1

Experiment [5] deals with Rattus norvegicus. Nature of the experiment: Diabetogenic activity in Lewis strain of albino rats after iv administration; Inactive nondiabetogenic at the dose 2 g/kg ip; inactive. The experiment is classed as functional, organism-based. In a few lines:
as §1

Experiment [6] is described as follows: Relative potency compared to that of streptozotocin in albino rats; Inactive nondiabetogenic at the dose 2 g/kg ip; inactive. The experiment is classed as functional.
Experiment [7] in a line: Relative potency compared to that of Alloxan in albino rats; Inactive nondiabetogenic at the dose 2 g/kg ip; inactive. The format is functional.
Where [8] appears, read: Rattus norvegicus, iv, read-out: ED50.

One may read the ED50 as the dose that gives a 50% effect, or the effect in half of the subjects.

Active and inactive are the calls of the source. The calls are words filed in the database; no cut-off is given here.

For the compound `CN(N=O)C(=O)N[C@@H](C=O)[C@@H](O)[C@H](O)[C@H](O)CO` [STREPTOZOCIN], the median effective dose (ED50) in the experiment on Rattus norvegicus [1] (setting [8]) amounted to 150 µmol/kg. The Relative potency in experiment [2] amounted to 2.1; in experiment [3], 1.
On to `Cl.NC1(O)C(=O)NC(=O)NC1=O`, for which it took a dose of 140 µmol/kg to reach the 50% effect level in the experiment on Rattus norvegicus [1] (ED50). For the same compound, the Relative potency in experiment [2] was determined as 2.2; in experiment [3], 1.1.
In the case of `O=C1NC(=O)C(O)(O)C(=O)N1`, the median effective dose (ED50) in the experiment on Rattus norvegicus [1] (setting [8]) was 310 µmol/kg; with Rattus norvegicus [4] it was 1120 µmol/kg. Also, the Relative potency in experiment [2] came out at 1; in experiment [3], 0.5.
`NC(=O)NC1(O)C(=O)NC(=O)NC1=O`: in the experiment with Rattus norvegicus [1] (setting [8]), the median effective dose (ED50) amounted to 150 µmol/kg. Further, the Relative potency in experiment [2] turned out to be 2.1; in experiment [3], 1.
The corresponding values for `Br.NC1(O)C(=O)NC(=O)NC1=O` are 150 µmol/kg, 2.1 and 1.
Take `O=C1NC(=O)C2(O)NC(=O)NC2(O)N1` (configuration not stated): the Relative potency in experiment [2] is 1.1. The compound further yielded a median effective dose (ED50) in the experiment on Rattus norvegicus [4] of 1060 µmol/kg.
Regarding `NC(=O)NC1(N)C(=O)NC(=O)NC1=O`, the ED50 entry in the experiment on Rattus norvegicus [5] is “inactive”. Also, the Relative potency entry in experiment [6] and in experiment [7] was “inactive” in each case.
On to `Cl.N=C1C(=O)NC(=O)NC1=O`, for which it took a dose of 140 µmol/kg to reach the 50% effect level in the experiment with Rattus norvegicus [1] (ED50). Moreover, the Relative potency in experiment [2] is reported as 2.2; in experiment [3], 1.1.
As for `Br.N=C1C(=O)NC(=O)NC1=O`, in the experiment with Rattus norvegicus [1] (setting [8]), the 50% effective dose (ED50) stood at 160 µmol/kg. Further, the results for the Relative potency in experiment [2] and in experiment [3] were 1.9 and 0.9, respectively.

The values above are taken from ChEMBL document CHEMBL1122234, “Oxidation of uric acid. 4. Synthesis, structure, and diabetogenic action of 5-imino-2,4,6(1H,3H,5H)-pyrimidinetrione salts and their alloxan-like covalent adducts” (1983).
